From ChEMBL document CHEMBL4819106, “Aminopyrazole based CDK9 PROTAC sensitizes pancreatic cancer cells to venetoclax” (Bioorg Med Chem Lett, 2021)
Calls of active or inactive are those of the source. The rule behind the calls is not given here.

Columns and labels:
[1] = biological target: T1, Cyclin-dependent kinase 9 (Homo sapiens, UniProt P50750); assay: Inhibition of CDK9 in human HEK293 cells assessed as reduction in CDK9 level at 1 uM incubated for 8 hrs in presence of flavopiridol by Western blot analysis
T1 sequence (P50750 whole entry): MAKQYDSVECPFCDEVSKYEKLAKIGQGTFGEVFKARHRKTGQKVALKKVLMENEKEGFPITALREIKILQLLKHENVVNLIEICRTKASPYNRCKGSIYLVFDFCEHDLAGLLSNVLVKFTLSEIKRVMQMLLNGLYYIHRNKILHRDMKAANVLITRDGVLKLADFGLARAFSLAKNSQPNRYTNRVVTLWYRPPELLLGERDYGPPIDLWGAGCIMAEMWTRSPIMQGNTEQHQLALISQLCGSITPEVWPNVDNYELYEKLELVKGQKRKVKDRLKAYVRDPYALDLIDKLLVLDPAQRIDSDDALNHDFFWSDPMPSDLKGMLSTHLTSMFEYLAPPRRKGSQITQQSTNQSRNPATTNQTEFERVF

MIA PaCa-2 [2] = assay: Antiproliferative activity against human MIA PaCa-2 cells assessed as sensitizing activity by measuring combination index at ED75 measured after 3 days in presence of ABT- 263 by Prestoblue assay; format: functional; settings: time 3 day
How it was run: (§1)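 MiaPaCa2 cells were treated for 3 days with the CDK9 degrader and a Bcl2-family inhibitor (ABT-263, ABT-199 or WEHI-539), singly and combined. Viability was read by PrestoBlue. Combination index values were calculated with CalcuSyn at effective doses ED50, ED75 and ED90.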

[3] = biological target: T2, Protein cereblon/Cyclin-dependent kinase 9 (Homo sapiens, UniProt P50750+Q96SW2); assay: Protac activity at CDK9/CRBN in human HEK293 cells assessed as degradation of CDK9 at 1 uM incubated for 24 hrs in presence of pomalidomide by Western blot analysis; format: cell-based
How it was run: (§2)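 Competition in HEK293 cells: 10 μM pomalidomide (CRBN ligand) alone or combined with 1 μM degrader for 24 h; lysates analysed by western blot.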
Target sequence in this assay (P50750 whole entry, looked up): as the sequence (P50750 whole entry) above
Target sequence in this assay (Q96SW2 whole entry, looked up): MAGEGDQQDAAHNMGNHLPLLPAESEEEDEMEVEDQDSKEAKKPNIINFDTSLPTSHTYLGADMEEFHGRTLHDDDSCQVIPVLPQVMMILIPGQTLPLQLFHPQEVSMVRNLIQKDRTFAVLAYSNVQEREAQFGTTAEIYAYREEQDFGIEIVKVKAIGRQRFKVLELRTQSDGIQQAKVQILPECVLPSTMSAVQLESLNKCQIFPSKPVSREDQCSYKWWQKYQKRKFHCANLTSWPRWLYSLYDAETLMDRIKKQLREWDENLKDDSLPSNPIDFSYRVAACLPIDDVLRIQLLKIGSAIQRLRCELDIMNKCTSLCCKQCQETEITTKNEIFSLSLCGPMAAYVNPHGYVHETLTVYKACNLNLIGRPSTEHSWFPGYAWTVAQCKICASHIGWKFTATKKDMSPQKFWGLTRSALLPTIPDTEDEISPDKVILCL

MIA PaCa-2 [4] = assay: Antiproliferative activity against human MIA PaCa-2 cells assessed as sensitizing activity by measuring combination index at ED90 measured after 3 days in presence of ABT- 199 by Prestoblue assay; format: functional; settings: time 3 day
How it was run: as §1

[5] = biological target: Protein cereblon/Cyclin-dependent kinase 5 (Homo sapiens) (UniProt Q00535+Q96SW2); assay: Protac activity at CDK5/CRBN in human HEK293 cells assessed as degradation of CDK5 at 1 uM measured upto 24 hrs by Western blot analysis; format: cell-based; settings: time hrs <=24
Sequence of Protein cereblon/Cyclin-dependent kinase 5 (Homo sapiens) (Q00535 whole entry, looked up): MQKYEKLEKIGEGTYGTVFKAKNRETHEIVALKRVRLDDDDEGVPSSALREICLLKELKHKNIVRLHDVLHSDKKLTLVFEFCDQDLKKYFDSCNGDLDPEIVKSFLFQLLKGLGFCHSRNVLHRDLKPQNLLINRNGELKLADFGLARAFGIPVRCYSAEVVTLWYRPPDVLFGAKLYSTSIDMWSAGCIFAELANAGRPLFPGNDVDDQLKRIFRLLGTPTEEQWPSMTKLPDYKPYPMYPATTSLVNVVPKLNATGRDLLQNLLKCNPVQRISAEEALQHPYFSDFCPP
Sequence of Protein cereblon/Cyclin-dependent kinase 5 (Homo sapiens) (Q96SW2 whole entry, looked up): as the sequence (Q96SW2 whole entry, looked up) above
How it was run: (§3)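 Time course in HEK293 cells at 1 μM degrader; lysates collected at indicated time points up to 24 h and probed by western blot for the various CDKs.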

[6] = biological target: T2, Protein cereblon/Cyclin-dependent kinase 9; assay: Protac activity at CDK9/CRBN in human HEK293 cells assessed as degradation of CDK9 incubated for 24 hrs by Western blot analysis; format: cell-based
How it was run: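 HEK293 cells were treated with increasing concentrations (0.01–10 μM) for 24 hr. Lysates were analysed by western blot for CDK9 degradation.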

[7] = biological target: Protein cereblon/Cyclin-dependent kinase 7 (Homo sapiens) (UniProt P50613+Q96SW2); assay: Protac activity at CDK7/CRBN in human HEK293 cells assessed as degradation of CDK7 at 10 uM incubated for 24 hrs in presence of pomalidomide by Western blot analysis; format: cell-based
Sequence of Protein cereblon/Cyclin-dependent kinase 7 (Homo sapiens) (P50613 whole entry, looked up): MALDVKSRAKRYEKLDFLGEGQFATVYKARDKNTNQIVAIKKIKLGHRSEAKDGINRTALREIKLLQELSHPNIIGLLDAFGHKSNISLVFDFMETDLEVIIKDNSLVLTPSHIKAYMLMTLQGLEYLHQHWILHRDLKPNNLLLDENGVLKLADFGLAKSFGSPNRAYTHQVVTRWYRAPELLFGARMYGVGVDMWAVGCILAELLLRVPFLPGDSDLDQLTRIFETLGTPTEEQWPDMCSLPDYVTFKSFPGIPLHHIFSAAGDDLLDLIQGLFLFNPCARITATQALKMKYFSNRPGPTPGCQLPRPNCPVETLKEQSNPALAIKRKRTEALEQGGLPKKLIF
Sequence of Protein cereblon/Cyclin-dependent kinase 7 (Homo sapiens) (Q96SW2 whole entry, looked up): as the sequence (Q96SW2 whole entry, looked up) above
How it was run: as §2

[8] = biological target: T3, Protein cereblon/Cyclin-dependent kinase 6 (Homo sapiens) (UniProt Q00534+Q96SW2); assay: Protac activity at CDK6/CRBN in human HEK293 cells assessed as degradation of CDK6 at 0.01 to 10 uM incubated for 24 hrs by Western blot analysis; format: cell-based; settings: dose 0.01-10 µM
T3 sequence (Q00534 whole entry, looked up): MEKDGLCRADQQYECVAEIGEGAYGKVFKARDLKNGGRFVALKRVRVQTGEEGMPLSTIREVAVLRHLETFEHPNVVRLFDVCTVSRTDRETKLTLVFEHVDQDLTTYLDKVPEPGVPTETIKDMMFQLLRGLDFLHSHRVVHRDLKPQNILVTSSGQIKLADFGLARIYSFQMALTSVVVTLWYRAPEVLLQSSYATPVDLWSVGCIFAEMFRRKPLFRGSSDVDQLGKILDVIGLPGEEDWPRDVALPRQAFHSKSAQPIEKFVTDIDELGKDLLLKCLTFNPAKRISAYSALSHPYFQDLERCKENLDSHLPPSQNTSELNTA
T3 sequence (Q96SW2 whole entry, looked up): as the sequence (Q96SW2 whole entry, looked up) above

[9] = biological target: T4, Protein cereblon/Cyclin-dependent kinase 8 (Homo sapiens) (UniProt P49336+Q96SW2); assay: Protac activity at CDK8/CRBN in human HEK293 cells assessed as degradation of CDK8 at 0.01 to 10 uM incubated for 24 hrs by Western blot analysis; format: cell-based; settings: dose 0.01-10 µM
T4 sequence (P49336 whole entry, looked up): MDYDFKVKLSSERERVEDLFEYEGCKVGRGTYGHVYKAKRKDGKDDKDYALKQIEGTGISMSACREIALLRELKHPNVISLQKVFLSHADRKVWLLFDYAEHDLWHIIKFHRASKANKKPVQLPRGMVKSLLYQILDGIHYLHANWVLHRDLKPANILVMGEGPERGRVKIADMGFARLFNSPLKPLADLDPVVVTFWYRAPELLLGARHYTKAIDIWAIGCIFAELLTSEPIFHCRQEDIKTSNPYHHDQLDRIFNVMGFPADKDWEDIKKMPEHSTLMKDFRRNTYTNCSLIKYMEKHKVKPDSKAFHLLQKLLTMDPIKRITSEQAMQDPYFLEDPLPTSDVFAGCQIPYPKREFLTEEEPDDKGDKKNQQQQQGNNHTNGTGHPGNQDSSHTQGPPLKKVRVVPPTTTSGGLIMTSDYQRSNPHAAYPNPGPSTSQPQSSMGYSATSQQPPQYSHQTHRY
T4 sequence (Q96SW2 whole entry, looked up): as the sequence (Q96SW2 whole entry, looked up) above

[10] = biological target: T3, Protein cereblon/Cyclin-dependent kinase 6 (Homo sapiens); assay: Protac activity at CDK6/CRBN in human HEK293 cells assessed as degradation of CDK6 at 1 uM measured upto 24 hrs by Western blot analysis; format: cell-based; settings: time hrs <=24
How it was run: as §3

[11] = biological target: Cyclin-dependent kinase 7 (Homo sapiens) (UniProt P50613); assay: Inhibition of CDK7 in human HEK293 cells assessed as reduction in CDK7 level at 10 uM incubated for 24 hrs in presence of flavopiridol by Western blot analysis; format: cell-based
Sequence of Cyclin-dependent kinase 7 (Homo sapiens) (P50613 whole entry): as the sequence (P50613 whole entry, looked up) above

[12] = biological target: Protein cereblon/Cyclin-dependent kinase 12 (Homo sapiens) (UniProt Q9NYV4+Q96SW2); assay: Protac activity at CDK12/CRBN in human HEK293 cells assessed as degradation of CDK12 at 0.01 to 10 uM incubated for 24 hrs by Western blot analysis; format: cell-based; settings: dose 0.01-10 µM
[13] = biological target: T1, Cyclin-dependent kinase 9; assay: Inhibition of CDK9 (unknown origin)
[14] = biological target: T5, Protein cereblon/Cyclin-dependent kinase 1 (Homo sapiens) (UniProt P06493+Q96SW2); assay: Protac activity at CDK1/CRBN in human HEK293 cells assessed as degradation of CDK1 at 1 uM measured upto 24 hrs by Western blot analysis; format: cell-based; settings: time hrs <=24
T5 sequence (P06493 whole entry, looked up): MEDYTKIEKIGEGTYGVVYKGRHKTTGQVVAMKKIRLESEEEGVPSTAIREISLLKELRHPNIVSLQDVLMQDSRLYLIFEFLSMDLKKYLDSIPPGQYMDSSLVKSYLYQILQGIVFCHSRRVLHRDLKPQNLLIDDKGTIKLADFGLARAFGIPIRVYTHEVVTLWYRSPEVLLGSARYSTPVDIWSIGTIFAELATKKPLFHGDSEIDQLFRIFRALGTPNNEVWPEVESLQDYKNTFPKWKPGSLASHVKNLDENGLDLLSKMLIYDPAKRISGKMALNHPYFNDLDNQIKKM
T5 sequence (Q96SW2 whole entry, looked up): as the sequence (Q96SW2 whole entry, looked up) above
How it was run: as §3

[15] = biological target: Cyclin-dependent kinase 5 (Homo sapiens, UniProt Q00535); assay: Binding affinity to CDK5 (unknown origin)
Sequence of Cyclin-dependent kinase 5 (Q00535 whole entry): as the sequence (Q00535 whole entry, looked up) above

[16] = biological target: T2, Protein cereblon/Cyclin-dependent kinase 9; assay: Protac activity at CDK9/CRBN in human HEK293 cells assessed as degradation of CDK9 by Western blot analysis; format: cell-based; settings: TDE = time-dependent effect
Target sequence in this assay (P50750 whole entry, looked up): as the sequence (P50750 whole entry) above
Target sequence in this assay (Q96SW2 whole entry, looked up): as the sequence (Q96SW2 whole entry, looked up) above

[17] = biological target: T5, Protein cereblon/Cyclin-dependent kinase 1 (Homo sapiens); assay: Protac activity at CDK1/CRBN in human HEK293 cells assessed as degradation of CDK1 at 0.01 to 10 uM incubated for 24 hrs by Western blot analysis; format: cell-based; settings: dose 0.01-10 µM
[18] = biological target: T1, Cyclin-dependent kinase 9; assay: Binding affinity to CDK9 (unknown origin)
[19] = biological target: T6, Protein cereblon/Cyclin-dependent kinase 4 (Homo sapiens) (UniProt P11802+Q96SW2); assay: Protac activity at CDK4/CRBN in human HEK293 cells assessed as degradation of CDK4 at 0.01 to 10 uM incubated for 24 hrs by Western blot analysis; format: cell-based; settings: dose 0.01-10 µM
T6 sequence (P11802 2-303 limits assumed): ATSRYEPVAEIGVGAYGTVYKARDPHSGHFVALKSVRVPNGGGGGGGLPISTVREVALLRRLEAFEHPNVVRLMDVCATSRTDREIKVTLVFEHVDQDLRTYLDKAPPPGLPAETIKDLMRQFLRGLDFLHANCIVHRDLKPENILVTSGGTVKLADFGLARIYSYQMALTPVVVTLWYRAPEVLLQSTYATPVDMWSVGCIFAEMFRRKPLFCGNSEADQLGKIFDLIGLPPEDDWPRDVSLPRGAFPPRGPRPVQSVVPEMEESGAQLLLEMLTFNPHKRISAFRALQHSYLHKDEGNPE
T6 sequence (Q96SW2 whole entry partner): as the sequence (Q96SW2 whole entry, looked up) above

[20] = biological target: T2, Protein cereblon/Cyclin-dependent kinase 9; assay: Protac activity at CDK9/CRBN in human MIA PaCa-2 cells assessed as degradation of CDK9; format: cell-based
Target sequence in this assay (P50750 whole entry, looked up): as the sequence (P50750 whole entry) above
Target sequence in this assay (Q96SW2 whole entry, looked up): as the sequence (Q96SW2 whole entry, looked up) above

[21] = biological target: T2, Protein cereblon/Cyclin-dependent kinase 9; assay: Protac activity at CDK9/CRBN in human HEK293 cells assessed as degradation of CDK9 at 1 uM incubated for 24 hrs by Western blot analysis relative to control; format: cell-based
Target sequence in this assay (P50750 whole entry, looked up): as the sequence (P50750 whole entry) above
Target sequence in this assay (Q96SW2 whole entry, looked up): as the sequence (Q96SW2 whole entry, looked up) above

[22] = biological target: T4, Protein cereblon/Cyclin-dependent kinase 8 (Homo sapiens); assay: Protac activity at CDK8/CRBN in human HEK293 cells assessed as degradation of CDK8 at 1 uM measured upto 24 hrs by Western blot analysis; format: cell-based; settings: time hrs <=24
How it was run: as §3

[23] = biological target: Cyclin-dependent kinase 2 (Homo sapiens, UniProt P24941)
[24] = biological target: T2, Protein cereblon/Cyclin-dependent kinase 9; assay: Protac activity at CDK9/CRBN in human HEK293 cells assessed as degradation of CDK9 at 1 uM incubated for 24 hrs in presence of MG132 by Western blot analysis; format: cell-based
How it was run: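 HEK293 cells co-treated for 24 h with degrader and increasing concentrations of proteasome inhibitor MG132; lysates examined by western blot.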
Target sequence in this assay (P50750 whole entry, looked up): as the sequence (P50750 whole entry) above
Target sequence in this assay (Q96SW2 whole entry, looked up): as the sequence (Q96SW2 whole entry, looked up) above

[25] = biological target: T2, Protein cereblon/Cyclin-dependent kinase 9; assay: Protac activity at CDK9/CRBN in human SUIT-2 cells assessed as degradation of CDK9; format: cell-based
Target sequence in this assay (P50750 whole entry, looked up): as the sequence (P50750 whole entry) above
Target sequence in this assay (Q96SW2 whole entry, looked up): as the sequence (Q96SW2 whole entry, looked up) above

[26] = biological target: T6, Protein cereblon/Cyclin-dependent kinase 4 (Homo sapiens); assay: Protac activity at CDK4/CRBN in human HEK293 cells assessed as degradation of CDK4 at 1 uM measured upto 24 hrs by Western blot analysis; format: cell-based; settings: time hrs <=24
How it was run: as §3

MIA PaCa-2 [27] = assay: Antiproliferative activity against human MIA PaCa-2 cells assessed as sensitizing activity by measuring combination index at ED50 measured after 3 days in presence of ABT- 199 by Prestoblue assay; format: functional; settings: time 3 day
How it was run: as §1

[28] = biological target: T2, Protein cereblon/Cyclin-dependent kinase 9; assay: Protac activity at CDK9/CRBN in human HEK293 cells assessed as degradation of CDK9 at 1 uM measured up to 24 hrs by Western blot analysis; format: cell-based; settings: time hrs <=24
How it was run: as §3

MIA PaCa-2 [29] = assay: Antiproliferative activity against human MIA PaCa-2 cells assessed as sensitizing activity by measuring combination index at ED50 measured after 3 days in presence of ABT- 263 by Prestoblue assay; format: functional; settings: time 3 day
How it was run: as §1

O=C(CCCOc1ccc(CC(=O)Nc2cc(C3CCC3)[nH]n2)cc1)NCCCCNc1cccc2c1C(=O)N(C1CCC(=O)NC1=O)C2=O (stereo not given)
Activity [1]: inactive
CI (MIA PaCa-2 [2]): 0.12
Activity [3]: inactive
CI (MIA PaCa-2 [4]): 0.001
Activity [5]: inactive
Activity [6]: Dose-Dependent Effect
DC50 [6]: 158 nM
Activity [7]: inactive
Activity [8]: inactive
Activity [9]: inactive
Activity [10]: inactive
Activity [11]: inactive
Activity [12]: inactive
IC50 [13]: 530 nM
Activity [14]: inactive
Kd [15]: 815 nM
Activity [16]: Tde
Activity [17]: inactive
Kd [18]: 1050 nM
Activity [19]: inactive
Activity [20]: Active
Activity [21]: 100%
Activity [22]: inactive
IC50 [23]: 155 nM
Activity [24]: inactive
Activity [25]: Active
Activity [26]: inactive
CI (MIA PaCa-2 [27]): 0.02
Activity [28]: Active
CI (MIA PaCa-2 [29]): 0.16
